Measurements reported in ChEMBL document CHEMBL1129241, “Immunosuppressive cyclolignans” (J Med Chem, 1996).
≈ marks a conversion by molar mass, not a printed value.

How the values were obtained:
[1] = Compound was tested for Cytotoxic activity by lymphocyte viability assay.; details: Mus musculus
Outline: (§1)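 Balb/c mouse splenocytes alone, added to wells holding dried test compound (eight dilutions, 10 to 3.33 × 10^-6 mg/mL, applied in EtOH and evaporated); culture-medium wells serve as nonspecific control. Incubated 96 h at 37 °C, 5% CO2, then MTT added; formazan dissolved in 2-propanol and absorbance read at 570 nm.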

Mus musculus [2] = organism: Mus musculus; test: (§2) Compound was tested for Immunosuppression activity by mixed lymphocyte reaction (MLR) in murine splenocytes of mice; type: functional
Outline: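 Two-way MLR: Balb/c and C57Bl/6 splenocytes combined in wells holding dried compound (eight dilutions, 10 to 3.33 × 10^-6 mg/mL, applied in EtOH and evaporated; duplicates). Incubated 96 h at 37 °C, 5% CO2, then pulsed 15 h with [3H]thymidine. Incorporated label counted after glass-fibre filtration. Proliferation expressed as percent of control; IC50 interpolated.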

[3] = Non cytotoxic IM activity index which is the ratio of IC50 of LcV to IC50 of MLR; type: functional
Mus musculus [4] = organism: Mus musculus; test: as §2; type: functional, organism-based
Outline: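 Two-way mixed lymphocyte reaction using splenocytes from Balb/c and C57Bl/6 mice, combined in equal volumes. Compounds were dissolved in absolute EtOH and tested at eight dilutions from 10 to 3.33 × 10^-6 mg/mL, in duplicate, with the solvent dried onto the wells. Cultures ran 96 h at 37 °C in 5% CO2, then were pulsed 15 h with [3H]thymidine. Incorporation was counted by scintillation; IC50 was interpolated from % proliferation relative to control.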

[5] = Compound was tested for Cytotoxic activity by lymphocyte viability assay; details: Mus musculus; outline: as §1

SMILES | IC50 [1] | IC50 (Mus musculus [2]) | Selectivity index [3] | IC50 (Mus musculus [4]) | IC50 [5]
COC(=O)[C@@H]1[C@H](c2cc(OC)c(OC)c(OC)c2)c2cc3c(cc2C(=O)[C@H]1CO)OCO3 | > 25 µg/mL | 1.41 µg/mL (≈ 3.17 µM) | >18 |  | 
COc1cc([C@@H]2c3cc4c(cc3C[C@H]3COC(=O)[C@@H]32)OCO4)cc(OC)c1O [4'-DEMETHYLDEOXYPODOPHYLLOTOXIN] | 11.5 µg/mL (≈ 29.9 µM) | 0.00281 µg/mL (≈ 0.00731 µM) | 4097 |  | 
COC(=O)[C@@H]1[C@H](c2cc(OC)c(OC)c(OC)c2)c2cc3c(cc2C2=NN(C(C)=O)C[C@H]21)OCO3 | > 100 µg/mL | 7.68 µg/mL (≈ 15.9 µM) | >13 |  | 
COc1cc(C2c3cc4c(cc3CC3COC(=O)C32)OCO4)cc(OC)c1OC(C)=O (configuration not stated) | 15.8 µg/mL (≈ 37.1 µM) |  | 220 | 0.0718 µg/mL (≈ 0.168 µM) | 
COc1cc(C2c3cc4c(cc3[C@@H](OC(C)=O)C3COC(=O)C23)OCO4)cc(OC)c1OC(C)=O (some centres not stated) | 22.8 µg/mL (≈ 47.1 µM) |  | 50 | 0.453 µg/mL (≈ 0.935 µM) | 
COc1cc([C@@H]2c3cc4c(cc3C(=O)[C@H]3COC(=O)[C@H]23)OCO4)cc(OC)c1O | > 25 µg/mL | 11.8 µg/mL (≈ 29.6 µM) | >2 |  | 
COc1cc([C@@H]2c3cc4c(c(O)c3C[C@H]3COC(=O)[C@@H]32)OCO4)cc(OC)c1O | 12.8 µg/mL (≈ 32 µM) | < 0.00495 µg/mL | >2586 |  | 
COc1cc([C@@H]2c3cc4c(cc3[C@@H](O)[C@H]3COC(=O)[C@H]23)OCO4)cc(OC)c1OC [EPIPODOPHYLLOTOXIN] | > 65 µg/mL | 0.229 µg/mL (≈ 0.553 µM) | >284 |  | 
COc1cc([C@@H]2c3cc4c(cc3C3=NN(c5ccccc5)C[C@H]3[C@@H]2COC(C)=O)OCO4)cc(OC)c1OC | > 100 µg/mL | 9.29 µg/mL (≈ 17.5 µM) | >11 |  | 
COc1cc([C@@H]2c3cc4c(c(O)c3C[C@H]3COC(=O)[C@@H]32)OCO4)cc(OC)c1OC [BETA-PELTATIN A] | 19.7 µg/mL (≈ 47.5 µM) | < 0.00945 µg/mL | >2085 |  | 
COc1cc(C2C3=C(COC3=O)Cc3cc4c(cc32)OCO4)cc(OC)c1OC (configuration not stated) | 27.5 µg/mL (≈ 69.4 µM) |  | >3333 | 0.00825 µg/mL (≈ 0.0208 µM) | 
COC(=O)[C@@H]1[C@H](c2cc(OC)c(OC)c(OC)c2)c2cc3c(cc2C2=NN(c4ccc(C)cc4)C[C@H]21)OCO3 | > 26 µg/mL | 0.848 µg/mL (≈ 1.6 µM) | >31 |  | 
COc1cc([C@@H]2c3cc4c(cc3[C@H](O)[C@H]3COC(=O)[C@H]23)OCO4)cc(OC)c1OC [PODOFILOX] |  |  | >2190 | < 0.128 µg/mL | 280 µg/mL (≈ 676 µM)
COc1cc([C@@H]2c3cc4c(cc3C3=NOC[C@H]3[C@@H]2C(=O)O)OCO4)cc(OC)c1OC | 30 µg/mL (≈ 70.2 µM) | < 0.009 µg/mL | >3333 |  | 
